SMILES strings stand for the structures.

This experiment deals with T1, Quinolone resistance protein NorA (Staphylococcus aureus) (UniProt P0A0J7).
T1 sequence (whole entry): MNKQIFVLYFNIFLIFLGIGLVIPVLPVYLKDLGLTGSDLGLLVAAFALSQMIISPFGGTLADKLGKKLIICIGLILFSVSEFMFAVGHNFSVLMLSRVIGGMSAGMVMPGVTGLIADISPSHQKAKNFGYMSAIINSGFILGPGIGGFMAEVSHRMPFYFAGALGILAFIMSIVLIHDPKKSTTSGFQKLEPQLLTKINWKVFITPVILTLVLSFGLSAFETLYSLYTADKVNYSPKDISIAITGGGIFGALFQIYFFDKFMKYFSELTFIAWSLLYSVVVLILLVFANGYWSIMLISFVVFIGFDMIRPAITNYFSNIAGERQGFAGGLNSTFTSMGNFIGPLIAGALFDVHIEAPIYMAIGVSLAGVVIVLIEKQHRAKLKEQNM
The experiment is described as follows: Inhibition of NorA in Staphylococcus aureus SA-1199B expressing GrlA A116E mutant assessed as reduction in EtBr efflux at 50 uM incubated for 5 mins by fluorescence based assay. The method, boiled down:
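Cells were grown overnight in cation-supplemented Mueller-Hinton broth at 35 °C and subcultured to OD600 0.7–0.8. They were loaded at OD600 0.8 with 25 µM EtBr plus 100 µM CCCP (final) for 20 min at room temperature. Cells were then resuspended in fresh broth with or without compound, 50 µM for the single-point screen or a concentration series for IC50. Fluorescence (ex 485/em 645 nm) was read for 5 min. Inhibition was calculated from the fluorescence decrease versus untreated cells. Biological triplicate, each run twice.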
With `CCCOc1ccc(-c2cc(O)c3cc(OC)c(OC)cc3n2)cc1`, the inhibition was 79.2%.

As for `CCCOc1ccc(-c2cc(OCCCN(C)C)c3cccc(OC)c3n2)cc1`, the inhibition came out at 64.7%.

For the molecule `CCCOc1ccc(-c2cc(OCCCl)c3cccc(OC)c3n2)cc1`, the inhibition worked out at 6.8%.

For the molecule `CCCOc1ccc(-c2cc(OCCN3CCc4cc(OC)c(OC)cc4C3)c3cccc(OC)c3n2)cc1`, the inhibition worked out at 65.5%.

With `C=COc1cc(-c2ccc(OCCC)cc2)nc2c(OC)cccc12`, the inhibition was determined as 13.3%.

Take `CCCOc1ccc(-c2cc(OCCN3CCc4cc(OC)c(OC)cc4C3)c3cc(OC)ccc3n2)cc1`: the inhibition was found to be 33%.

With `CCCOc1ccc(-c2cc(OCCN3CCCCC3)c3c(OC)cc(OC)cc3n2)cc1`, the inhibition came out at 49.7%.

`CCCOc1ccc(-c2cc(OCCCl)c3cc(OC)ccc3n2)cc1`: the inhibition was 10.5%.

Turning to `CCCOc1ccc(-c2cc(OCCCN(C)C)c3cc(OC)ccc3n2)cc1`, the inhibition was 79.5%.

Consider `CCCOc1ccc(-c2cc(OCCN3CCN(Cc4ccccc4)CC3)c3cc(OC)ccc3n2)cc1`, for which the inhibition amounted to 32%.

`CCCOc1ccc(-c2cc(OCCN3CCCCCC3)c3c(OC)cccc3n2)cc1`: the inhibition was 74.8%.

Take `CCCOc1ccc(-c2cc(OCCN3CCCCCC3)c3cc(OC)c(OC)cc3n2)cc1`: the inhibition was found to be 67.9%.

As to `CCCOc1ccc(-c2cc(OCCCl)c3ccc(OC)cc3n2)cc1`, the inhibition amounted to 57.5%.

For the molecule `CCCOc1ccc(-c2cc(OCCN3CCCCCC3)c3c(OC)cc(OC)cc3n2)cc1`, the inhibition turned out to be 74.1%.

As for `CCCOc1ccc(-c2cc(O)c3ccc(OC)cc3n2)cc1`, the inhibition turned out to be 55.7%.

The record behind these values is ChEMBL document CHEMBL4145675, “2-Phenylquinoline S. aureus NorA Efflux Pump Inhibitors: Evaluation of the Importance of Methoxy Group Introduction” (J Med Chem, 2018).
